# Test results: ChEMBL document CHEMBL1125879, “Synthesis and antimalarial activity of 2-aziridinyl- and 2,3-bis(aziridinyl)-1,4-naphthoquinonyl sulfonate and acylate derivatives” (J Med Chem, 1991)
# pIC50: −log10 of the molar value.
# Test: In vitro antimalarial activity against human malaria parasite, P falciparum (Vietnam Smith strain)
# Type: functional, Plasmodium falciparum
# In short: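 P. falciparum in infected erythrocytes, semisynchronized cultures, initial parasitemia 1-3%, in RPMI 1640 with 25 mM HEPES, bicarbonate, 5% pooled calf serum; agents from 10^-2 M DMSO stocks at various concentrations, 48 h exposure with 1 μCi [3H]hypoxanthine per well throughout. Filter-harvested, scintillation counted. IC50 = 50% drop in incorporation vs drug-free controls, graphic extrapolation, mean of 2-4 observations.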
row,SMILES,pIC50
1,CN(C)c1cccc2c(S(=O)(=O)Oc3cccc4c3C(=O)C=C(NCCCl)C4=O)cccc12,5.54
2,O=C1C(N2CC2)=C(N2CC2)C(=O)c2c(OS(=O)(=O)c3ccc([N+](=O)[O-])c([N+](=O)[O-])c3)cccc21,5.62
3,O=C1C(N2CC2)=CC(=O)c2c(OS(=O)(=O)/C=C/c3ccccc3)cccc21,6.77
4,Cc1ccc(S(=O)(=O)Oc2cccc3c2C(=O)C=C(N2CC2)C3=O)cc1,6.70
5,O=C(Oc1cccc2c1C(=O)C=C(N1CC1)C2=O)c1ccc(Cl)cc1,6.28
6,C/N=C1\C=C(O)c2c(O)cccc2C1=O,5.43
7,COc1ccc(S(=O)(=O)Oc2cccc3c2C(=O)C=C(N2CC2)C3=O)cc1,6.80
8,O=C1C=CC(=O)c2c(O)cccc21 [JUGLONE],5.43
9,O=C(Oc1cccc2c1C(=O)C(N1CC1)=C(N1CC1)C2=O)c1cc(Cl)sc1Cl,5.41
10,CC(C)(C)c1ccc(S(=O)(=O)Oc2cccc3c2C(=O)C=C(N2CC2)C3=O)cc1,7.62
11,CC1=CC(=O)c2ccccc2C1=O [MENADIONE],5.47
12,COc1cc(C(=O)Oc2cccc3c2C(=O)C(N2CC2)=C(N2CC2)C3=O)cc(OC)c1OC,5.47
13,O=C(Oc1cccc2c1C(=O)C(N1CC1)=C(N1CC1)C2=O)c1ccccc1,5.59
14,CC(C)c1cc(C(C)C)c(S(=O)(=O)Oc2cccc3c2C(=O)C(N2CC2)=C(N2CC2)C3=O)c(C(C)C)c1,5.52
15,O=C(Oc1cccc2c1C(=O)C(N1CC1)=C(N1CC1)C2=O)c1ccc(Cl)cc1,5.77
16,CN(C)c1cccc2c(S(=O)(=O)Oc3cccc4c3C(=O)C=C(N3CC3)C4=O)cccc12,6.54
17,CS(=O)(=O)Oc1cccc2c1C(=O)C=C(NCCCl)C2=O,5.07
18,O=C1C(N2CC2)=CC(=O)c2c(OS(=O)(=O)c3ccccc3)cccc21,6.64
19,CC1=C(N2CC2)C(=O)c2c(OS(=O)(=O)c3ccc(C(C)(C)C)cc3)cccc2C1=O,5.44
20,O=C1C(N2CC2)=C(N2CC2)C(=O)c2c(OS(=O)(=O)c3ccccc3)cccc21,5.24
21,CC1=C(N2CC2)C(=O)c2c(O)cccc2C1=O,5.82
22,O=C1C(N2CC2)=C(N2CC2)C(=O)c2c(OS(=O)(=O)c3ccc(Cl)cc3)cccc21,5.49

row,SMILES,pIC50
1,O=C1C=C(O)C(=O)c2ccccc21 [LAWSONE],4.00
2,O=C(Oc1cccc2c1C(=O)C=C(N1CC1)C2=O)c1ccccc1,6.35
3,CCc1ccc(S(=O)(=O)Oc2cccc3c2C(=O)C(N2CC2)=C(N2CC2)C3=O)cc1,5.40
4,O=C(Oc1cccc2c1C(=O)C(N1CC1)=C(N1CC1)C2=O)c1ccc(F)cc1,5.36
5,O=C1C(N2CC2)=C(N2CC2)C(=O)c2c(OS(=O)(=O)c3cccc4ccccc34)cccc21,5.47
6,O=C1/C(=N/CCCl)C=C(O)c2c(O)cccc21,5.37
7,O=C1C(N2CC2)=C(N2CC2)C(=O)c2c(OS(=O)(=O)Cc3ccccc3)cccc21,5.62
8,CC1=CC(=O)c2c(O)cccc2C1=O [PLUMBAGIN],5.62
9,CN(C)S(=O)(=O)Oc1cccc2c1C(=O)C=C(NCCCl)C2=O,5.66
10,Cc1cc(C)c(S(=O)(=O)Oc2cccc3c2C(=O)C(N2CC2)=C(N2CC2)C3=O)c(C)c1,5.41
11,O=C1C(N2CC2)=CC(=O)c2c(OS(=O)(=O)c3cccc4ccccc34)cccc21,6.89
12,O=C1C(N2CC2)=CC(=O)c2c(OS(=O)(=O)c3cccs3)cccc21,6.33
13,O=C1C(N2CC2)=C(N2CC2)C(=O)c2c(OS(=O)(=O)c3ccc(Br)cc3)cccc21,5.43
14,CS(=O)(=O)Oc1cccc2c1C(=O)C(N1CC1)=C(N1CC1)C2=O,5.49
15,O=C1C(N2CC2)=C(N2CC2)C(=O)c2c(OC(=O)C34CC5CC(CC(C5)C3)C4)cccc21,5.27
16,O=C1C(N2CC2)=CC(=O)c2c(OS(=O)(=O)c3ccc(I)cc3)cccc21,6.48
17,CN(C)c1cccc2c(S(=O)(=O)Oc3cccc4c3C(=O)C(N3CC3)=C(N3CC3)C4=O)cccc12,5.52
18,O=C1C(N2CC2)=CC(=O)c2c(OS(=O)(=O)c3cccc4cccnc34)cccc21,6.37
19,O=C1C(N2CC2)=C(N2CC2)C(=O)c2c(OS(=O)(=O)c3ccc([N+](=O)[O-])cc3)cccc21,5.12
20,CN(C)C1=CC(=O)c2c(O)cccc2C1=O,5.80
21,O=C1C(NCCCl)=CC(=O)c2c(OS(=O)(=O)Cc3ccccc3)cccc21,5.19
22,COc1cc(C(=O)Oc2cccc3c2C(=O)C=C(N2CC2)C3=O)cc(OC)c1OC,6.80

row,SMILES,pIC50
1,O=C(Oc1cccc2c1C(=O)C=C(N1CC1)C2=O)c1ccc(F)cc1,6.31
2,O=C(Oc1cccc2c1C(=O)C=C(N1CC1)C2=O)c1ccco1,6.31
3,O=C1C(N2CC2)=C(N2CC2)C(=O)c2c(OS(=O)(=O)/C=C/c3ccccc3)cccc21,5.24
4,O=C1C(N2CC2)=CC(=O)c2c(O)cccc21,7.06
5,O=C1C(N2CC2)=CC(=O)c2c(OS(=O)(=O)c3ccc(F)cc3)cccc21,6.85
6,O=C1C(N2CC2)=C(N2CC2)C(=O)c2c(OS(=O)(=O)c3ccc(I)cc3)cccc21,5.39
7,Cc1ccc(C(=O)Oc2cccc3c2C(=O)C(N2CC2)=C(N2CC2)C3=O)cc1,5.36
8,CCCCCCCCCCCCCCCCS(=O)(=O)Oc1cccc2c1C(=O)C(N1CC1)=C(N1CC1)C2=O,4.70
9,O=C1C(N2CC2)=C(N2CC2)C(=O)c2c(OS(=O)(=O)CCCCl)cccc21,5.52
10,O=C(Oc1cccc2c1C(=O)C(N1CC1)=C(N1CC1)C2=O)c1ccco1,5.34
11,COc1ccc(C(=O)Oc2cccc3c2C(=O)C(N2CC2)=C(N2CC2)C3=O)cc1,5.43
12,CC1(C)C2CCC1(CS(=O)(=O)Oc1cccc3c1C(=O)C(N1CC1)=C(N1CC1)C3=O)C(=O)C2 (centres undefined),5.22
13,O=C(Oc1cccc2c1C(=O)C=C(N1CC1)C2=O)c1cccs1,6.33
14,CC(C)c1cc(C(C)C)c(S(=O)(=O)Oc2cccc3c2C(=O)C=C(N2CC2)C3=O)c(C(C)C)c1,6.55
15,O=C(Oc1cccc2c1C(=O)C(N1CC1)=C(N1CC1)C2=O)c1cccs1,5.59
16,CCc1ccc(S(=O)(=O)Oc2cccc3c2C(=O)C=C(N2CC2)C3=O)cc1,7.02
17,Cc1ccc(S(=O)(=O)Oc2cccc3c2C(=O)C(N2CC2)=C(N2CC2)C3=O)cc1,5.34
18,O=C1C(N2CC2)=C(N2CC2)C(=O)c2c(O)cccc21,5.80
19,Cc1ccc(C(=O)Oc2cccc3c2C(=O)C=C(N2CC2)C3=O)cc1,6.21
20,COc1ccc(C(=O)Oc2cccc3c2C(=O)C=C(N2CC2)C3=O)cc1,6.27
